# MDM2 E3 inh: MDM2-luciferase reporter signal enhancers, primary screen, MDM2 E3 ligase inhibitor project, cell-based, luminescence, 1536-well; E3 ubiquitin-protein ligase Mdm2 (Homo sapiens), Q00987; cell-based MDM2 ubiquitination luciferase reporter, 2 h; 0 = plate control, 100 = twice control, blank-subtracted; signal enhancement, % at 5 µM; actives 0.11% (n = 210,000);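 active means signal enhancement of 30% or more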;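 further: luminescence tracks abundance of the self-degrading MDM2-luciferase fusion protein; higher signal means inhibition of MDM2 E3 ligase activity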
# Target sequence (Q00987 whole entry, looked up, the tested form may be a part): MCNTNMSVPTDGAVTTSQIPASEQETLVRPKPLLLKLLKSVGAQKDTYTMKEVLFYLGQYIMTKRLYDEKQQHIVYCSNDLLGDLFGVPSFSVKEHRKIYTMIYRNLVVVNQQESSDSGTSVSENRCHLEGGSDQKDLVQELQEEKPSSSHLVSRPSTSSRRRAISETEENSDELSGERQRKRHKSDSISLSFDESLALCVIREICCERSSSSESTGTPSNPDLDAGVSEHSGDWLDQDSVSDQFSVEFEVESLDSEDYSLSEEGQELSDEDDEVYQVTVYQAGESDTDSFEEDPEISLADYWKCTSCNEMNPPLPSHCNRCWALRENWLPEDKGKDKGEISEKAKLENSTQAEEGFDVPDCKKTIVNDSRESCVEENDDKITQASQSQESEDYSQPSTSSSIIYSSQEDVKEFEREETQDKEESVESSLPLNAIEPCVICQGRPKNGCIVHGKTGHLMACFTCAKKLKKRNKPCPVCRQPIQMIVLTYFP
#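 system = mammalian cells stably expressing self-ubiquitinating, self-degrading MDM2 E3–luciferase fusion | quantity = 2000 cells per well seeded | incubation = 4 h cell settling then 2 h compound exposure, 37 °C | signal = SteadyLite luminescence, 15 min reagent step | benchmarks = plate control and blank wells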
# APP 5'UTR act: activators of APP 5'UTR luciferase reporter, primary screen, SH-SY5Y cells; SH-SY5Y APP 5'UTR luciferase reporter, luminescence; zero percent = DMSO vehicle wells; activation, % at 2 µM; actives 1% (n = 190,000);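 active means activation above a set limit, based on mean plus 3 SD of controls, cut at about 140% in these data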
# NF-kB expr up: activators of NF-kB expression in neurons, primary screen, cell-based, HTS. fold change at 12.5 µM. actives 1.6% (n = 190,000). human neuronal cells, NF-kB reporter expression; active compounds read high; in the data active means fold change above about 3.3
# p97 inhibitor: inhibitors of human p97 ATPase, primary screen, biochemical | AID 1481, 2009 | inhibition, % at 8 µM | recombinant p97 ATPase, Kinase-Glo ATP luminescence, 3 h | actives 0.42% (n = 220,000); in the data active means inhibition above about 15%;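 further: 0% = DMSO vehicle and 100% = wells lacking enzyme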
# STAT1 activator: STAT1 signaling activators, primary screen, cell-based, HTS, luciferase reporter. NIH 3T3 STAT1-luciferase reporter, IFN-gamma, luminescence; 100% = IFN-gamma alone, no compound. activation (% of control), % at 5.5 µM. actives 2.6% (n = 200,000). AID 932, 2007;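 active means activation above the screen-wide mean activation plus 3 SD, cut at about 130% in these data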;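 further: raw ratio to IFN-gamma control signal so 100% means no change and 0% no light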
# Wee1 stabilizer: Wee1 degradation inhibitors, primary screen, cell-based, HeLa, Wee1K328M-luciferase, luminescence; Wee1-like protein kinase (Homo sapiens), P30291; HeLa Luc-Wee1K328M stability; 100% = proteasome inhibitor MG132 effect; reporter increase, % at 5 µM; actives 1.2% (n = 220,000); AID 1321, 2008;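 active means activation above the mean of all tested compounds plus 3 SD, set per screening run, cut at about 8.8% in these data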;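 further: cells exposed to compound for 20 h before luminescence read; 0% = DMSO alone and 100% = MG132 at 30 µM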
# Wee1 stab conf: Wee1 degradation inhibitors, confirmation, cell-based, HeLa, Wee1K328M-luciferase, luminescence, triplicate; shares compounds with Wee1 stabilizer; HeLa Luc-Wee1K328M degradation; vehicle 0%, proteasome-blocked wells 100%; activation, % at 5 µM; actives 4% (n = 1,100); AID 1410, 2008; in the data active means activation above about 8.9%
# Numbers without * were called inactive; . = no result given. In the library only some 4.6% were active in any assay of this set; here they are far more common.
SMILES,MDM2 E3 inh,APP 5'UTR act,NF-kB expr up,p97 inhibitor,STAT1 activator,Wee1 stabilizer,Wee1 stab conf
COc1cc(CNc2ccc(N3CCN(C(C)=O)CC3)cc2)ccc1OCc1ccc(F)cc1,-3,-2,1.1,-1,105,12*,3
COc1cc(OC)cc(C(=O)NC2CCSC2=O)c1 (centres undefined),-9,-4,1,3,103,12*,0
CCOc1ccc(/C=N/NC(=O)Cc2cccs2)cc1,-10,.,.,2,.,14*,0
CC(C)CNC(=S)NNC(=O)CC(C)O (centres undefined),-18,6,0.98,1,86,11*,1
O=C1c2ccc(Br)cc2C(=O)N1c1ccc(Cc2ccncc2)cc1,-15,-16,1.1,-4,76,2,.
O=C1C(=O)c2ccccc2C(O)=C1c1ccccc1F,.,-17,.,-3,.,2,.
CC(C)Sc1nc2sc(-c3ccccc3)cc2c(=O)n1N,-2,20,1.2,0,107,-4,.
Cc1cc(C)n(-c2ccc(C(=O)Nc3cc(C(F)(F)F)ccc3N3CCOCC3)cc2)n1,-12,15,0.87,1,102,13*,0
O=C(/C=N\O)NCCCNCc1ccccc1,-21,12,0.9,2,103,16*,1
Cc1ccc(NS(=O)(=O)c2ccc(NS(=O)(=O)c3cccs3)cc2)cc1,-23,5,0.87,2,103,11*,0
CCOC(=O)c1cnc(SCC(=O)N2CCOCC2)nc1N,-7,-16,2,-1,100,3,.
Cn1c2c(c(=O)n(C)c1=O)NC1(N2)C(=O)Nc2ccccc21 (centres undefined),-20,.,.,9,.,0,.
COc1ccc(S(=O)(=O)N2CCN(CC(=O)Nc3ccc(F)c(F)c3)CC2)cc1,-7,1,1.1,3,103,12*,1
CC(C)C(O)(C#CCN1CCCCC1)c1ccccc1 (centres undefined),-5,-2,0.94,-1,99,12*,2
CS(=O)(=O)Nc1cccc(C2=NN(S(C)(=O)=O)C(c3ccc4c(c3)OCO4)C2)c1 (centres undefined),8,9,1.9,2,125,13*,6
CC(=O)c1c(C)[nH]c(C(=O)OCC(=O)c2c(N)n(C)c(=O)n(C)c2=O)c1C,-12,7,1.1,-3,100,0,.
O=C(NNC(=O)C1[C@H]2CCCC[C@@H]12)Nc1cccc2ccccc12 (some centres undefined),-7,.,.,2,.,0,.
CC(=O)O/N=C/c1c(NCc2ccccc2)nc2c(C)cccn2c1=O,7,.,.,-1,.,12*,2
O=C(N/N=C/c1cccc([N+](=O)[O-])c1)C1CC1c1ccccc1 (centres undefined),-3,0,1.1,-2,95,0,.
O=C(CN1CCN(c2ccc(C(F)(F)F)cn2)CC1)Nc1ccc2c(c1)OCO2,-8,.,.,-7,.,6,.
COc1ccccc1C1SCCN1S(C)(=O)=O (centres undefined),-2,6,1,3,101,21*,5
CCCCOC(=O)Nc1nnc(Cc2ccc(Cl)cc2)s1,-11,5,1.3,0,102,4,.
Cc1ccc(-c2nc(=S)c3c(n2Cc2ccco2)CC(C)(C)OC3)cc1,0,-3,1.4,-1,99,13*,1
Cc1ccc(S(=O)(=O)N2CCCCC2)cc1C(=O)Nc1cccnc1,-7,.,.,9,.,18*,2
N=c1c2c3c(sc2ncn1Cc1ccco1)CCCCC3,-6,-5,1.3,4,100,12*,-2
